Source: ChEMBL document CHEMBL3399991, “Design, synthesis and biological evaluation of a highly-potent and cancer cell selective folate-taxoid conjugate” (Bioorg Med Chem, 2015)

Assays:
[1] = system: L1210; assay: Cytotoxicity against folate receptor over-expressing mouse L1210 cells after 72 hrs by MTT assay; assay type: functional, cell-based; conditions: L1210, 72 h
Procedure, shortened: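 L1210FR cells grown in suspension in supplemented RPMI-1640. Resuspended directly in test solutions, 0.5–5,000 nM final, at 0.5–0.8 × 10^4 cells/well, DMSO ≤1%. Incubated 72 h. MTT 0.5 mg/mL for 3 h at 37 °C, formazan dissolved in 0.1 N HCl/isopropanol with 10% Triton X-100, absorbance at 570 nm. IC50 from four-parameter logistic fit, with standard errors.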

[2] = Cytotoxicity against folate receptor over-expressing mouse ID8 cells after 72 hrs by MTT assay; assay type: functional, cell-based; conditions: ID8, 72 h
Procedure, shortened: (§1)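 Adherent monolayers in RPMI-1640 with 5% heat-inactivated FBS, 5% NuSerum and PenStrep, 37 °C, 5% CO2. Seeded 0.5–1.5 × 10^4 cells/well and left to attach overnight, then medium replaced. Compound diluted from DMSO stock to 0.5–5,000 nM final, DMSO ≤1%, 72 h. MTT 0.5 mg/mL for 3 h at 37 °C, formazan dissolved in acidic isopropanol/Triton, A570. IC50 from four-parameter logistic fit.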

[3] = system: MX1; assay: Cytotoxicity against folate receptor over-expressing human MX1 cells after 72 hrs by MTT assay; assay type: functional, cell-based; conditions: MX1, 72 h; procedure, shortened: as §1
[4] = Cytotoxicity against folate receptor deficient human WI38 cells after 72 hrs by MTT assay; assay type: functional, cell-based; conditions: WI-38, 72 h; procedure, shortened: as §1
[5] = system: MX1; assay: Selectivity index, ratio of IC50 for folate receptor deficient human WI38 cells to IC50 for folate receptor over-expressing human MX1 cells
[6] = system: MX1; assay: Cytotoxicity against folate receptor over-expressing human MX1 cells incubated for 24 hrs followed by 6 equiv GSH-OEt addition and further incubated for another 48 by MTT assay; assay type: functional, cell-based; conditions: MX1, 24 h
Procedure, shortened: (§2)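 After 24 h treatment with the conjugate, glutathione ethyl ester (GSH-OEt, 6 equiv.) was added, followed by a further 48 h, 72 h total. Cells-permeable thiol ester. Compound 0.5–5,000 nM in RPMI-1640 medium. MTT read-out at 570 nm. IC50 from four-parameter logistic fit.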

[7] = system: L1210; assay: Selectivity index, ratio of IC50 for folate receptor deficient human WI38 cells to IC50 for folate receptor over-expressing mouse L1210 cells
[8] = system: L1210; assay: Cytotoxicity against folate receptor over-expressing mouse L1210 cells incubated for 24 hrs followed by 6 equiv GSH-OEt addition and further incubated for another 48 by MTT assay; assay type: functional, cell-based; conditions: L1210, 24 h; procedure, shortened: as §2
[9] = system: L1210; assay: Cytotoxicity against folate receptor over-expressing mouse L1210 cells incubated for 24 hrs followed by 6 equiv GSH addition and further incubated for another 48 by MTT assay; assay type: functional, cell-based; conditions: L1210, 24 h
Procedure, shortened: (§3)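 Cells were exposed to the conjugate for 24 h, then reduced glutathione (GSH, 6 equiv.) was added and incubation continued 48 h, 72 h in total. Compound range 0.5–5,000 nM in RPMI-1640 medium, which contains folic acid. Read-out by MTT at 570 nm. IC50 from four-parameter logistic curve.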

[10] = system: MX1; assay: Cytotoxicity against folate receptor over-expressing human MX1 cells incubated for 24 hrs followed by 6 equiv GSH addition and further incubated for another 48 by MTT assay; assay type: functional, cell-based; conditions: MX1, 24 h; procedure, shortened: as §3
[11] = system: WI-38; assay: Selectivity index, ratio of IC50 for folate receptor deficient human WI38 cells to IC50 for folate receptor over-expressing mouse ID8 cells

Row | Structure (SMILES) | IC50 [1] | IC50 [2] | IC50 [3] | IC50 [4] | Ratio IC50 [5] | IC50 [6] | Ratio IC50 [7] | IC50 [8] | IC50 [9] | IC50 [10] | Ratio IC50 [11]
1 | CC(=O)O[C@@]12CO[C@@H]1C[C@H](O)[C@@]1(C)C(=O)[C@H](OC(=O)C3CC3)C3=C(C)[C@@H](OC(=O)[C@H](O)[C@H](C=C(C)C)NC(=O)OC(C)(C)C)C[C@@](O)([C@@H](OC(=O)c4ccccc4)[C@H]21)C3(C)C | 2.66 nM | 2.82 nM | 1.89 nM | 4.89 nM | – | – | – | – | – | – | –
2 | CC(=O)O[C@@]12CO[C@@H]1C[C@H](O)[C@@]1(C)C(=O)[C@H](OC(=O)C3CC3)C3=C(C)[C@@H](OC(=O)[C@H](OC(=O)Cc4ccccc4SSC(C)CCC(=O)NCCCOCCOCCOCCCNC(=O)c4ccc(CC5CCCCCc6c5nnn6CCOCCOCCOCCNC(=O)CC[C@@H](NC(=O)CC[C@@H](NC(=O)c5ccc(NCc6cnc7nc(N)nc(O)c7n6)cc5)C(=O)O)C(=O)N[C@H](CCCNC(=N)N)C(=O)O)cc4)[C@H](C=C(C)C)NC(=O)OC(C)(C)C)C[C@@](O)([C@@H](OC(=O)c4ccccc4)[C@H]21)C3(C)C (some centres undefined) | 3.51 nM | 2.52 nM | 3.43 nM | > 5000 nM | >1000 | 2.08 nM | >1000 | 3.35 nM | 3.87 nM | 3.42 nM | >1000
3 | CC(=O)O[C@H]1C(=O)[C@@]2(C)[C@H]([C@H](OC(=O)c3ccccc3)[C@]3(O)C[C@H](OC(=O)[C@H](O)[C@@H](NC(=O)c4ccccc4)c4ccccc4)C(C)=C1C3(C)C)[C@]1(OC(C)=O)CO[C@@H]1C[C@@H]2O [PACLITAXEL] | 27.6 nM | 13.8 nM | 5.59 nM | 55.7 nM | – | – | – | – | – | – | –
